Results published in ChEMBL document CHEMBL2169836 (J Med Chem, 2012).

Columns and labels:
[1] = Metabolic stability in rat liver microsomes at 1 uM up to 60 mins by LC/MS/MS analysis relative to hepatic blood flow; assay type: ADME, Microsome; conditions: read-out: Stability
Cytochrome P450 3A4 = Cytochrome P450 3A4 (Homo sapiens, UniProt P08684); test: Inhibition of CYP3A4 in human liver microsomes using 7-benzyloxy-4-(trifluoromethyl)-coumarin as substrate after 30 mins by LC/MS/MS analysis; assay type: ADME, Microsome
Chain of Cytochrome P450 3A4 (P08684 whole entry): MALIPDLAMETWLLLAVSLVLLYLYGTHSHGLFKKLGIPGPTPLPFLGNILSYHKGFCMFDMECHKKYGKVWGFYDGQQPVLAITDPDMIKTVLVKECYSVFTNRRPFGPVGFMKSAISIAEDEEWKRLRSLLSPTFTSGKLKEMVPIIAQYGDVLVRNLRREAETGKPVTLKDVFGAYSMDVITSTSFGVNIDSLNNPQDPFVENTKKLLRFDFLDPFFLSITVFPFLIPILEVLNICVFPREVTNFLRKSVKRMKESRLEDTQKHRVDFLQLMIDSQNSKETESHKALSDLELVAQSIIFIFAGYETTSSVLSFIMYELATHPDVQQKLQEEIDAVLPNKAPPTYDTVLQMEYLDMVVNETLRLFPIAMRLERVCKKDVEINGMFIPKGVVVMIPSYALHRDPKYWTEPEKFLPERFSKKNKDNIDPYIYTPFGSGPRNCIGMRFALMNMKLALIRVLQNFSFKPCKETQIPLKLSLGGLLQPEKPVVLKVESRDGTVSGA

[2] = Permeability of the compound by PAMPA; assay type: ADME; conditions: read-out: permeability
How it was run: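 Donor buffers were set to pH 5.0, 6.2 and 7.4 with NaOH, and ASB7.4 buffer was used as acceptor. Filters (0.45 pore, 125 μm thick) were lipid-coated. A 10 mM DMSO stock was diluted to 41.7 μM in donor buffer. The sandwich was incubated 4 h without stirring. Reference, donor and acceptor concentrations were read in duplicate by UV plate reader, and ratings were assigned from permeation velocity.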

[3] = target: Sodium/hydrogen exchanger 1 (Homo sapiens, UniProt P19634); test: Inhibition of NHE1 in human HT-29 cells assessed as intracellular pH change after 30 mins; assay type: cell-based
Chain of Sodium/hydrogen exchanger 1 (P19634 whole entry): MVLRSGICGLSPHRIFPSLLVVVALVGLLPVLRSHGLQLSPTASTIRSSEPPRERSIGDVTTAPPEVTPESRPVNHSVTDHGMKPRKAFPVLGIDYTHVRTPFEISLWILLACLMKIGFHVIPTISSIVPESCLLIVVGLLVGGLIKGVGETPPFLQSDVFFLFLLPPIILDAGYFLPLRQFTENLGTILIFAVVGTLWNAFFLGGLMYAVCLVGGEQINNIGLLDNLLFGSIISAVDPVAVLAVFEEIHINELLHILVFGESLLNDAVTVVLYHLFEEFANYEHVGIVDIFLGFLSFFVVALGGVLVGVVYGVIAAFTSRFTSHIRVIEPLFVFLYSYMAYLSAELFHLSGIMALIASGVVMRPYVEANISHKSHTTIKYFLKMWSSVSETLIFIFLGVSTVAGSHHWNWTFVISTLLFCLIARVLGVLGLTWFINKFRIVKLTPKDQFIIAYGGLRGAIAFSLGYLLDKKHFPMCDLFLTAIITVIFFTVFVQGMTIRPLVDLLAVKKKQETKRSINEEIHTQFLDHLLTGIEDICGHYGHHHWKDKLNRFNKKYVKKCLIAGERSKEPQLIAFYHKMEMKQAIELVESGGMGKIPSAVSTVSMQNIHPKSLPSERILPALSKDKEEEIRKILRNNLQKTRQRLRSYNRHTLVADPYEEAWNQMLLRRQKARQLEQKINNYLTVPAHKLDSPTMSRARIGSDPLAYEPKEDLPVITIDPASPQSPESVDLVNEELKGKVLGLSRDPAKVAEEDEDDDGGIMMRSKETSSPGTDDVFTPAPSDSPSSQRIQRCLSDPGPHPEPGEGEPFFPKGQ

[4] = Metabolic stability in human liver microsomes at 1 uM up to 60 mins by LC/MS/MS analysis relative to hepatic blood flow; assay type: ADME, Microsome; conditions: read-out: Stability
Cytochrome P450 2D6 = Cytochrome P450 2D6 (Homo sapiens, UniProt P10635); test: Inhibition of CYP2D6 in human liver microsomes using 3-[2-(N,N-diethyl-N-methylamino)ethyl]-7- methoxy-4-methylcoumarin as substrate after 45 mins by LC/MS/MS analysis; assay type: ADME, Microsome
Chain of Cytochrome P450 2D6 (P10635 whole entry): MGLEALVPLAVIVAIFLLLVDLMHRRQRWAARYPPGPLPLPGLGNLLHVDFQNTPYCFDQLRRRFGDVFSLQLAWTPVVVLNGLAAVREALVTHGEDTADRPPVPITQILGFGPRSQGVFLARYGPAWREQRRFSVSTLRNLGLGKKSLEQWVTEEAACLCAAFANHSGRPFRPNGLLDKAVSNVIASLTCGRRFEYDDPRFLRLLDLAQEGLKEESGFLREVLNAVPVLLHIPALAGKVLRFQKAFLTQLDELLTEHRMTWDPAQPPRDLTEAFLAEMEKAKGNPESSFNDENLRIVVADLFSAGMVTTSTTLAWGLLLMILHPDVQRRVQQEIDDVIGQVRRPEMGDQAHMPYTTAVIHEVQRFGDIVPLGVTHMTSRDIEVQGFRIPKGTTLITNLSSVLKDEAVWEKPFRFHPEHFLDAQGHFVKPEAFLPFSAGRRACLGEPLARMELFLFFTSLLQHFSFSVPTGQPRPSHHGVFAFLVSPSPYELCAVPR

Cytochrome P450 2C9 = Cytochrome P450 2C9 (Homo sapiens, UniProt P11712); test: Inhibition of CYP2C9 in human liver microsomes using 7-methoxy-4-(trifluoromethyl)-coumarin as substrate after 45 mins by LC/MS/MS analysis; assay type: ADME, Microsome
Chain of Cytochrome P450 2C9 (P11712 whole entry): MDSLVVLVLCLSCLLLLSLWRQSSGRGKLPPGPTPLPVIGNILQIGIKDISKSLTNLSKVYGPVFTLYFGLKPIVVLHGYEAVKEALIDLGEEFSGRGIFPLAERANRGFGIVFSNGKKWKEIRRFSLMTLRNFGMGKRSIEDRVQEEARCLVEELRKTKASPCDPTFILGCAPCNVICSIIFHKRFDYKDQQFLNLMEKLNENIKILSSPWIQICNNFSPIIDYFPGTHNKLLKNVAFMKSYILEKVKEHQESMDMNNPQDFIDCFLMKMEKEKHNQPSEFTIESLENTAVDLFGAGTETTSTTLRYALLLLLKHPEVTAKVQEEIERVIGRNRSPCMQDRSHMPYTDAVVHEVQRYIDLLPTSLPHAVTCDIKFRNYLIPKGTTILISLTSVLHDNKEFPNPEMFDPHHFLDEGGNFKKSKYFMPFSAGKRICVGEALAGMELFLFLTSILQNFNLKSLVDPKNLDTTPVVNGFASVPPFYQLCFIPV

Cytochrome P450 2C19 = Cytochrome P450 2C19 (Homo sapiens, UniProt P33261); test: Inhibition of CYP2C19 in human liver microsomes using 7-ethoxy-3-cyanocoumarin as substrate after 45 mins by LC/MS/MS analysis; assay type: ADME, Microsome
Chain of Cytochrome P450 2C19 (P33261 whole entry): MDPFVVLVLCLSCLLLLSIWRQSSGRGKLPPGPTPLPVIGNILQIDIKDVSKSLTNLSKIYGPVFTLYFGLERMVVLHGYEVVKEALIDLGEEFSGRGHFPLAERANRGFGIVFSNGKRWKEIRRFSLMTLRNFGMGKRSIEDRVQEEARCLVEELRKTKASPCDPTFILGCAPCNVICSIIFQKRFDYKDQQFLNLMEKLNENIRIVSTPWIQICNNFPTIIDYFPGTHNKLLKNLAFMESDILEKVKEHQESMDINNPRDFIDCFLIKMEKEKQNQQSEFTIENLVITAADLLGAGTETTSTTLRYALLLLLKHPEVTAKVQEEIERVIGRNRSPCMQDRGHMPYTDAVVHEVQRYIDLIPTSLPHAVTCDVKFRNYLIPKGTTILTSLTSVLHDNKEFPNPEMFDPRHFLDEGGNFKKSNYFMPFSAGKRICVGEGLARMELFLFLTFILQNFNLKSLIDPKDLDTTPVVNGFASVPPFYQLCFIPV

[5] = Oral bioavailability in jugular and femoral vein precannulated Sprague-Dawley rat plasma at 5 mg/kg by LC/MS/MS analysis; assay type: ADME, organism-based
Rattus norvegicus = test: Clearance in jugular and femoral vein precannulated Sprague-Dawley rat at 1 mg/kg, iv by LC/MS/MS analysis relative to hepatic blood flow; assay type: ADME, organism-based, Liver; set-up: dose 1 mg/kg, route intravenous; conditions: in vivo
[6] = Volume of distribution at steady state in jugular and femoral vein precannulated Sprague-Dawley rat at 1 mg/kg, iv by LC/MS/MS analysis; assay type: ADME, organism-based; set-up: dose 1 mg/kg, route intravenous; conditions: in vivo, read-out: Vdss
[7] = Mean resident time in jugular and femoral vein precannulated Sprague-Dawley rat at 1 mg/kg, iv by LC/MS/MS analysis; assay type: ADME, organism-based; set-up: dose 1 mg/kg, route intravenous; conditions: in vivo
[8] = target: Voltage-gated inwardly rectifying potassium channel KCNH2 (Homo sapiens, UniProt Q12809); test: Inhibition of human ERG expressed in HEK 293 cells by PatchXpress assay; assay type: cell-based, HEK293
Chain of Voltage-gated inwardly rectifying potassium channel KCNH2 (Q12809 whole entry): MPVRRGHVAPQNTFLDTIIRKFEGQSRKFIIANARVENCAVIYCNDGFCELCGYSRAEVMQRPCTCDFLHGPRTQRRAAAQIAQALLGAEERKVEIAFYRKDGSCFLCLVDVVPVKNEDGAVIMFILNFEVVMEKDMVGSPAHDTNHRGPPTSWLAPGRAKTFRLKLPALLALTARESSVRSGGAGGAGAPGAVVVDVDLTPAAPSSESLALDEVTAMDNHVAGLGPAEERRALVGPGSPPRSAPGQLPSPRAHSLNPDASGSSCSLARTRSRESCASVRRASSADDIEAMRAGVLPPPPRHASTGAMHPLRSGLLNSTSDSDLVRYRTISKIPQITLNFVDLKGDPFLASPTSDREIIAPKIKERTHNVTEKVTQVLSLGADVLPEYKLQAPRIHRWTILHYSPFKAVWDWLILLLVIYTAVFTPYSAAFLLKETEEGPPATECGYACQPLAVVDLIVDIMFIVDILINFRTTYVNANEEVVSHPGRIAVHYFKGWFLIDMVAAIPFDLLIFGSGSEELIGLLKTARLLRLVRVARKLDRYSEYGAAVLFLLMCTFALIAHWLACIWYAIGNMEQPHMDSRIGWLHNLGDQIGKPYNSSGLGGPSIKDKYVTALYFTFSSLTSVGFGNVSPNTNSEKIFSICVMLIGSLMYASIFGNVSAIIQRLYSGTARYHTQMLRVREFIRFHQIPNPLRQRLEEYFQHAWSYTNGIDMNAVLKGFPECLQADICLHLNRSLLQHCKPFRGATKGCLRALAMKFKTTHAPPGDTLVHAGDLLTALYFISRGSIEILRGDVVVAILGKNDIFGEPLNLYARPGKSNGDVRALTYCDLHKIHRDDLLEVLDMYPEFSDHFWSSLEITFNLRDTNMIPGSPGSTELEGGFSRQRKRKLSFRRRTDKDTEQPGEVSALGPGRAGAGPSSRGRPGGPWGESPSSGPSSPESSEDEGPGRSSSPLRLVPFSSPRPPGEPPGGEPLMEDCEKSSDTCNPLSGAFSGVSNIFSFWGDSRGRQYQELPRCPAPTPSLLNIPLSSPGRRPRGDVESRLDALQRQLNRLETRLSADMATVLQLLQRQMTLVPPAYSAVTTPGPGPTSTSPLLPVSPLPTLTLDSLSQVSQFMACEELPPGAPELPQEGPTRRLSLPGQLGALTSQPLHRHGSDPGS

Row | hepatic extraction ratio at 1 h, 1 µM [1] | IC50 (Cytochrome P450 3A4) [µM] | Papp [2] [×10⁻⁶ cm/s] | IC50 [3] [µM] | hepatic extraction ratio at 1 h, 1 µM [4] | IC50 (Cytochrome P450 2D6) [µM] | IC50 (Cytochrome P450 2C9) [µM] | IC50 (Cytochrome P450 2C19) [µM] | SMILES | other results
1 | 0.1 | > 30 | < 2 | 0.019 | 0.18 | > 30 | 29 | > 30 | N=C(N)NC(=O)c1ccc(C2CCN(C(=O)c3ccc(O)nc3)CC2)c(C(F)(F)F)c1 | –
2 | 0.11 | – | < 2 | 0.021 | 0.27 | – | – | – | N=C(N)NC(=O)c1ccc(C2CCN(C(=O)c3ccc(O)cc3)CC2)c(C(F)(F)F)c1 | –
3 | – | – | < 2 | 0.015 | – | > 30 | > 30 | > 30 | CS(=O)(=O)c1ccc(C(=O)N2CCC(c3ccc(C(=O)NC(=N)N)cc3C(F)(F)F)CC2)cc1 | bioavailability [5]: 15%; CL (Rattus norvegicus): 66%
4 | 0.46 | > 30 | ≥ 2 | 0.068 | 0.67 | > 30 | 7 | 5 | N=C(N)NC(=O)c1ccc(C2CCN(C(=O)c3ccccc3)CC2)c(C(F)(F)F)c1 | –
5 | < 0.056 | 24.5 | < 2 | 0.026 | 0.24 | 12 | 4 | 28 | N=C(N)NC(=O)c1ccc(C2CCN(C(=O)c3ccc(C(N)=O)cc3)CC2)c(C(F)(F)F)c1 | –
6 | 0.78 | – | < 2 | 0.027 | 0.68 | – | – | – | Cc1cc(C(=O)N2CCC(c3ccc(C(=O)NC(=N)N)cc3C(F)(F)F)CC2)nn1C | –
7 | – | – | – | 0.065 | – | – | – | – | N=C(N)NC(=O)c1ccc(C2CCN(C(=O)c3ccc(-n4ccnc4)cc3)CC2)c(C(F)(F)F)c1 | –
8 | 0.12 | > 30 | ≥ 2 | 0.018 | < 0.11 | 11 | 0.4 | 0.06 | N=C(N)NC(=O)c1ccc(C2CCN(C(=O)c3ccncc3)CC2)c(C(F)(F)F)c1 | –
9 | – | – | – | – | – | – | – | – | CC(C)c1ccc(C(=O)NC(=N)N)cc1S(C)(=O)=O [CARIPORIDE] | bioavailability [5]: 37%; CL (Rattus norvegicus): 82%; Vd [6]: 1.3 L/kg; MRT [7]: 24 min
10 | – | – | – | 0.102 | – | – | – | – | N=C(N)NC(=O)c1ccc(C2CCN(C(=O)c3ccc(-c4cnco4)cc3)CC2)c(C(F)(F)F)c1 | –
11 | – | – | – | 0.047 | – | – | – | – | CC(C)CC(=O)N1CCC(c2ccc(C(=O)NC(=N)N)cc2C(F)(F)F)CC1 | –
12 | – | – | ≥ 2 | 0.132 | – | – | – | – | COc1ccc(C(=O)N2CCC(c3ccc(C(=O)NC(=N)N)cc3C(F)(F)F)CC2)cc1 | –
13 | – | 7 | – | 0.028 | – | – | – | 9 | N=C(N)NC(=O)c1ccc(N2CCN(C(=O)c3ccc[nH]3)CC2)c(C(F)(F)F)c1 [SABIPORIDE] | bioavailability [5]: 42%; CL (Rattus norvegicus): 24%; Vd [6]: 1.3 L/kg; MRT [7]: 78 min
14 | – | – | < 2 | 0.03 | – | – | – | – | CNS(=O)(=O)c1ccc(C(=O)N2CCC(c3ccc(C(=O)NC(=N)N)cc3C(F)(F)F)CC2)cc1 | –
15 | – | – | – | 0.108 | – | – | – | – | N=C(N)NC(=O)c1ccc(C2CCN(C(=O)c3ccccc3Cl)CC2)c(C(F)(F)F)c1 | –
16 | < 0.06 | > 30 | ≥ 2 | 0.061 | 0.4 | 10 | 4 | 16 | N#Cc1ccccc1C(=O)N1CCC(c2ccc(C(=O)NC(=N)N)cc2C(F)(F)F)CC1 | –
17 | – | – | – | – | – | – | – | – | N=C(N)NC(=O)c1cnn(-c2cccc3ncccc23)c1C1CC1 [ZONIPORIDE] | bioavailability [5]: 5%; CL (Rattus norvegicus): 105%; Vd [6]: 2.8 L/kg; MRT [7]: 36 min
18 | < 0.06 | > 30 | < 2 | 0.018 | 0.33 | > 30 | 13 | > 30 | N=C(N)NC(=O)c1ccc(C2CCN(C(=O)c3cccnc3)CC2)c(C(F)(F)F)c1 | –
19 | – | – | – | 0.32 | – | – | – | – | N=C(N)NC(=O)c1ccc(C2CCN(C(=O)c3ccc(C(F)(F)F)cc3)CC2)c(C(F)(F)F)c1 | –
20 | 0.14 | > 30 | < 2 | 0.06 | 0.15 | > 30 | > 30 | > 30 | CS(=O)(=O)c1cccc(C(=O)N2CCC(c3ccc(C(=O)NC(=N)N)cc3C(F)(F)F)CC2)c1 | –
21 | – | – | – | 0.064 | – | – | – | – | N=C(N)NC(=O)c1ccc(C2CCN(C(=O)C3CCCC3)CC2)c(C(F)(F)F)c1 | –
22 | – | – | – | 0.045 | – | – | – | – | N=C(N)NC(=O)c1ccc(C2CCN(C(=O)c3ccc[nH]3)CC2)c(C(F)(F)F)c1 | –

Row | hepatic extraction ratio at 1 h, 1 µM [1] | IC50 (Cytochrome P450 3A4) [µM] | Papp [2] [×10⁻⁶ cm/s] | IC50 [3] [µM] | hepatic extraction ratio at 1 h, 1 µM [4] | IC50 (Cytochrome P450 2D6) [µM] | IC50 (Cytochrome P450 2C9) [µM] | IC50 (Cytochrome P450 2C19) [µM] | SMILES | other results
23 | – | – | – | 0.005 | – | – | – | – | CC(=O)N1CCC(c2cc(C)c(C(=O)NC(=N)N)cc2C(F)(F)F)CC1 | IC50 [8]: 7 µM
24 | – | – | – | 0.029 | – | – | – | – | CCCC(=O)N1CCC(c2ccc(C(=O)NC(=N)N)cc2C(F)(F)F)CC1 | –
25 | – | – | – | – | – | – | – | – | Cc1cc(-n2cccc2)c(S(C)(=O)=O)cc1C(=O)NC(=N)N [ENIPORIDE] | bioavailability [5]: 65%; CL (Rattus norvegicus): 28%; Vd [6]: 0.5 L/kg; MRT [7]: 24 min
26 | – | – | – | 0.019 | – | – | – | – | COc1cc(C2CCN(C(C)=O)CC2)c(C(F)(F)F)cc1C(=O)NC(=N)N | –
27 | – | – | – | 0.385 | – | – | – | – | N=C(N)NC(=O)c1ccc(C2CCN(C(=O)c3cccc(Cl)c3)CC2)c(C(F)(F)F)c1 | –
28 | – | – | < 2 | 0.052 | – | – | – | – | CNC(=O)c1ccc(C(=O)N2CCC(c3ccc(C(=O)NC(=N)N)cc3C(F)(F)F)CC2)cc1 | –
29 | < 0.06 | > 30 | ≥ 2 | 0.018 | 0.49 | 27 | 3 | 26 | N=C(N)NC(=O)c1ccc(C2CCN(C(=O)c3ccccn3)CC2)c(C(F)(F)F)c1 | –
30 | – | – | – | 4.71 | – | – | – | – | N=C(N)NC(=O)c1ccc(C2CCN(C(=O)c3ccc(-c4ccccc4)cc3)CC2)c(C(F)(F)F)c1 | –
31 | – | – | – | 0.033 | – | – | – | – | N=C(N)NC(=O)c1ccc(C2CCN(C(=O)c3cccc(-c4cnco4)c3)CC2)c(C(F)(F)F)c1 | –
32 | 0.39 | 0.4 | ≥ 2 | 0.028 | < 0.11 | > 30 | 7 | – | CC(C)C(=O)N1CCC(c2ccc(C(=O)NC(=N)N)cc2C(F)(F)F)CC1 | –
33 | < 0.056 | 3 | < 2 | 0.018 | 0.23 | > 30 | 25 | 15 | Cn1cncc1C(=O)N1CCC(c2ccc(C(=O)NC(=N)N)cc2C(F)(F)F)CC1 | –
34 | – | – | – | 0.306 | – | – | – | – | N=C(N)NC(=O)c1ccc(C2CCN(C(=O)c3ccc(Cl)cc3)CC2)c(C(F)(F)F)c1 | –
35 | < 0.056 | 16 | ≥ 2 | – | < 0.11 | 17 | 6 | 5 | N=C(N)NC(=O)c1ccc(C2CCN(C(=O)C3CC3)CC2)c(C(F)(F)F)c1 | –
36 | – | – | < 2 | 0.05 | – | – | – | – | CN(C)C(=O)c1ccc(C(=O)N2CCC(c3ccc(C(=O)NC(=N)N)cc3C(F)(F)F)CC2)cc1 | –
37 | – | – | – | 0.029 | – | – | – | – | CCC(=O)N1CCC(c2ccc(C(=O)NC(=N)N)cc2S(C)(=O)=O)CC1 | –
38 | 0.07 | 24 | < 2 | 0.014 | 0.24 | > 30 | 16 | > 30 | N=C(N)NC(=O)c1ccc(C2CCN(C(=O)c3ccc(S(N)(=O)=O)cc3)CC2)c(C(F)(F)F)c1 | –
39 | – | – | – | 0.058 | – | – | – | – | CS(=O)(=O)c1ccccc1C(=O)N1CCC(c2ccc(C(=O)NC(=N)N)cc2C(F)(F)F)CC1 | –
40 | – | – | – | 0.015 | – | – | – | – | CC(=O)N1CCC(c2cc(C)c(C(=O)NC(=N)N)cc2S(C)(=O)=O)CC1 | bioavailability [5]: 4%; CL (Rattus norvegicus): 47%; Vd [6]: 1 L/kg; MRT [7]: 21.6 min
41 | – | – | – | 0.022 | – | – | – | – | CC(=O)N1CCC(c2ccc(C(=O)NC(=N)N)cc2S(C)(=O)=O)CC1 | –
42 | 0.3 | 6 | ≥ 2 | – | 0.32 | > 30 | 8 | 11 | N=C(N)NC(=O)c1ccc(C2CCN(C(=O)c3ccc(F)cc3)CC2)c(C(F)(F)F)c1 | –
43 | – | – | ≥ 2 | – | – | – | – | – | CN(C)S(=O)(=O)c1ccc(C(=O)N2CCC(c3ccc(C(=O)NC(=N)N)cc3C(F)(F)F)CC2)cc1 | –
44 | – | – | ≥ 2 | 0.072 | – | > 30 | 17 | – | CC(C)(C)C(=O)N1CCC(c2ccc(C(=O)NC(=N)N)cc2C(F)(F)F)CC1 | CL (Rattus norvegicus): 29%; Vd [6]: 1.8 L/kg; MRT [7]: 90 min
